# This is one part of a sample in which hits are shown more often than they occur.
# Insulin prom act = TRM-6 insulin promoter activation; activation, % at 2 µM; TRM-6 cells (human fetal islet line), insulin promoter eGFP reporter, imaging; plate-scaled: unstimulated 0, stimulated control 100; 130,000 tested, 0.81% active; AID 1296;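 active = activation at 2 µM above a set limit, confirmed on inspection of the cell images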;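 note: share of cells whose green reporter signal exceeds an intensity cutoff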
#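 System – TRM-6 insulin promoter–eGFP reporter cells · Probe or stimulus – 0.75 µM tamoxifen as reporter inducer · Dosing – single-point 2 µM compound dose · Incubation – tamoxifen pre-incubation 15 h overnight, then compound exposure 48 h at 37 °C · Measured by – fixed-cell fluorescence microscopy, eGFP plus Hoechst · Evaluation – percent GFP-positive cells normalized to per-plate controls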
# Hits are given with their value; 0 = inactive.
SMILES,Insulin prom act
COCCn1c(SCC(=O)Nc2ccc(Cl)cn2)nnc1-c1ccncc1,0
Cc1nccn1CC(O)Cn1c2ccccc2c2ccccc21 (stereo unspecified),0
CC(=O)N1C(=S)NC(=O)/C1=C1/C(=O)N(CC(=O)Nc2cccc(C)c2)c2ccccc21,108
O=C(NCc1ccco1)/C(=C/c1cccnc1)NC(=O)c1ccco1,0
Cc1nc2ccc(S(=O)(=O)NC(C(=O)NCc3cccs3)C(C)C)cc2s1 (stereo unspecified),250.0
COc1ccc(Br)cc1C(=O)Nc1nnn(C)n1,0
Cc1cc(NC(=O)c2cc(S(=O)(=O)N3CCCCC3)ccc2C)n(-c2ccccn2)n1,0
CC1(C)Cc2ccccc2-c2n[nH]c(=S)n21,0
Cc1ccc2c(c1)C(=O)C(=O)N2CC(=O)Nc1ccc(N2CCOCC2)cc1,0
COC(=O)c1c(NC(=O)CN2CCC3(O)CCCCC3C2c2cc(OC)ccc2OC)sc(C)c1C (stereo unspecified),0
O=C1C(=O)c2ccc(-c3ccccc3)cc2-c2ccccc21,0
COc1ccc2oc(C(=O)OCc3c(C)noc3C)c(C)c2c1,0
C=CCN1C=CC(=C/C=C(/C#N)C(=O)OCC)C=C1,163
Cn1nc(-c2ccccc2)c2nc3ccccc3nc21,150
CCCCCCCCNC(=O)c1cccnc1SCC(=O)Nc1ccc(OC)cc1OC,0
COc1ccc(NS(=O)(=O)c2cc(NC(=O)c3cccc(OCc4c(C)noc4C)c3)ccc2OC)cc1,0
Fc1ccc(Cc2nnc(-c3cccs3)o2)cc1,0
Cc1cccc(-c2nc(CS(=O)CC(=O)NCC3CCCO3)c(C)o2)c1 (stereo unspecified),0
CCOC(=O)c1c(C)c(C(=O)N(C)C2CCCCC2)c(C)n1C,0
COc1ccc(CCNC(=O)C2CCN(S(=O)(=O)c3c(C)noc3C)CC2)cc1OC,0
CCOC(=O)N1CCN(C(=O)CCn2c(=S)[nH]c3ccsc3c2=O)CC1,0
Cc1ccc(S(=O)(=O)NC2=NCN(CCOC(=O)c3ccc([N+](=O)[O-])cc3)CN2)cc1,0
Cc1n[nH]c(=S)n1/N=C/c1ccc(OCc2ccc(Cl)cc2)cc1,0
COCC(=O)Nc1nc(-c2ccc(C)cc2)c(C)s1,0
COC(=O)c1ccc(-n2nnnc2SC)cc1,0
SMILES,Insulin prom act
Cc1ccc(N2C(=O)CN(Cc3sccc3C)C2=S)cc1C,0
O=C(CCCNC(=O)/C(=C\c1ccccc1F)NC(=O)c1ccccc1)OCc1ccccc1,257.1
COc1ccc(C(=O)CSc2nnc(-c3cc(C)cc(C)c3)o2)cc1,0
Cc1ccc(-c2nnn(CC(=O)N(c3ccccc3)C(C(=O)NC(C)(C)C)c3cccs3)n2)o1 (stereo unspecified),0
CCOC(=O)c1c(NC(=O)C2CCN(S(=O)(=O)c3cccs3)CC2)sc(C)c1C,454.3
O=C(O)CSCCOc1ccc(OCCSCC(=O)O)cc1,0
CN(C)S(=O)(=O)Oc1cc(Cl)ccc1C(=O)Nc1ccc(F)cc1F,0
CCNS(=O)(=O)c1ccc(CCC(=O)NCc2ccccc2)cc1,0
O=C(O)C1CC(=O)N(c2ccc(OCc3c(F)cccc3Cl)cc2)C1 (stereo unspecified),0
Cc1cc(C)c(NC(=O)Nc2ccccc2)c(Cl)c1,0
CCN(C(=O)c1cn(C)c(=O)c2cc(OC)c(OC)cc12)c1ccccc1C,0
CC1=C(C(=O)Nc2cccnc2)C(c2cccnc2)n2ncnc2N1 (stereo unspecified),0
Cc1ccccc1CNC(=O)CC1C(=O)NCCN1Cc1c(F)cccc1Cl (stereo unspecified),0
Cc1ccc(C(=O)N/C(=C\c2ccc(-c3cccc([N+](=O)[O-])c3)o2)C(=O)NC(C)(C)C)cc1,0
Cc1noc(C)c1S(=O)(=O)N1CCC(C(=O)NCCc2ccc(S(N)(=O)=O)cc2)CC1,0
Cc1c(=O)n(OCc2cccc(F)c2)c2ccccc2[n+]1[O-],132
COc1ccc(N2CCN(C(=O)CN(c3ccccc3)S(=O)(=O)c3ccc(OC)cc3)CC2)cc1,80.0
COc1cc(/C=C2\S/C(=N/S(=O)(=O)c3ccc(C)cc3)NC2=O)c([N+](=O)[O-])cc1OC,453
CCn1c(CN2CCN(c3cccc(C)c3C)CC2)n[nH]c1=S,0
CCOc1ccc(-c2c(C(=O)N/N=C/c3ccc(OC)cc3)nnn2-c2nonc2N)cc1,0
COc1cccc(N2CCN(C3CC(=O)N(c4ccc(F)c(Cl)c4)C3=O)CC2)c1 (stereo unspecified),0
Cc1cccc(N(Cc2ccc(Cl)cc2)S(C)(=O)=O)c1,0
C#CCn1c(S(=O)(=O)Cc2ccc(OC)cc2)nc(-c2ccccc2)c1-c1ccccc1,0
COc1ccc(/C=C2\CC/C(=C\c3ccc(OC)cc3OC)C2=O)c(OC)c1,527
Cc1ccnc(N(C(=O)c2cccs2)C(=O)c2cccs2)c1,83.9
SMILES,Insulin prom act
O=c1c2ccccc2nc2sc3ccccc3n12,0
CCOc1ccc(CC(=O)Nc2ccc(NC(=O)c3ccco3)cc2)cc1OCC,100.0
O=C(/C=C/c1ccco1)NC(=S)Nc1cc(C(F)(F)F)ccc1N1CCOCC1,211
O=P(OC1CCCCC1)(OC1CCCCC1)C(O)c1ccccc1 (stereo unspecified),104
COc1ccc(OC)c(Nc2nc(-c3cccs3)cs2)c1,0
CCOC(=O)c1nnn(-c2nonc2N)c1-c1ccc(F)cc1,0
CSc1nc2c(c(=O)[nH]1)C(c1cccc(Br)c1)CC(=O)N2 (stereo unspecified),0
CC1c2c([nH]c3ccccc23)CCC1C(=O)O (stereo unspecified),0
COC(=O)C1=C(C(=O)OC)C(c2ccccc2O)c2sc(=O)[nH]c2S1 (stereo unspecified),0
CC(C)CCN1CCNC(=O)C1CC(=O)Nc1ccc(F)cc1 (stereo unspecified),186
O=C(Nc1cc(C(F)(F)F)ccc1N1CCOCC1)c1c(F)c(F)c(F)c(F)c1F,0
CC(=O)c1ccc(C(=O)N2CCCC(CCC(=O)N(C)CCc3ccccn3)C2)s1 (stereo unspecified),0
CCCNC(=O)COC(=O)c1cc2c(=O)n3ccccc3nc2s1,0
COC(=O)c1c(NC(=O)Cc2cccs2)sc(C(=O)NC2CCCCC2)c1C,0
CC1CCN(C(=O)CN(c2ccccc2)S(=O)(=O)N(C)C)CC1,0
CC#CC[N+](C)(CC#CC)CC(=O)c1ccccc1,0
Cc1ccc(-c2nnc(C)c(N3CCOCC3)n2)cc1,0
COc1ccc(-c2nc(C)sc2C)cc1,418.8
Cc1cc(C)nc(N/N=C/c2ccccc2)n1,0
N#CC(C#N)=C1C=C2C=C(N3CCCCC3)CCC2CC1 (stereo unspecified),212
Cc1csc(NC(=O)c2cccc(S(=O)(=O)N3CCCCC3)c2)n1,0
FC(F)(F)c1nc2ccccc2nc1N/N=C\c1ccccc1,0
CC(=O)c1c(C(C)=O)c(C)n(-c2ccc(O)cc2)c1C,0
CC1CCc2nc3ccc(S(=O)(=O)N4CCC(C(=O)N5CCCCCC5)CC4)cc3c(C(=O)O)c2C1 (stereo unspecified),0
COC(=O)c1c(NC(=O)COC(=O)CCc2ccc(S(=O)(=O)N3CCOCC3)cc2)sc2c1CCC2,0
SMILES,Insulin prom act
COc1cc(OC)nc(/N=C/N(C)C)n1,0
N#C/C(=C\c1cn(Cc2ccccc2F)c2ccccc12)C(=O)NCc1ccco1,0
Cc1c(OCC(=O)OC(C)C)ccc2c3c(c(=O)oc12)CCC3,0
CC(C)Cn1c(N)c(C(=O)CSc2nnnn2C)c(=O)n(C)c1=O,0
O=[N+]([O-])c1ccc(N/N=C/c2ccc[nH]2)cc1,245
CCOC(=O)N1CCN(C2OC(=O)c3ccccc32)CC1 (stereo unspecified),459

# Screens deposited in PubChem by Columbia University Molecular Screening Center.
